The nature of series [1]: Cytotoxicity against human HepG2 cells assessed as reduction in cell viability measured after 48 hrs by CellTiter-Glo assay. The series is classed as cell-based. The essentials:
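HepG2 human hepatoma cells from GSK Biological Reagents and Assay Development (Stevenage, UK); viability read-out per earlier method.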
(ATP-based viability assays read luminescence as a measure of living cells.)

Series [2] can be described thus: Cytotoxicity against human HEK293 cells assessed as reduction in cell viability measured after 48 hrs by resazurin assay. It is filed as cell-based. The essentials:
(§1)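 HEK293 cells from ATCC; Alamar Blue viability read-out run per earlier method.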
(In general: The colour change of resazurin is a common sign of viable cells or microbes.)

Series [3] can be described thus: Lipophilicity, logP of the compound. It is filed as physicochemical. To be noted: octanol/water.
A short description of series [4]: Cytotoxicity against rat H9c2 cells assessed as reduction in cell viability. The series is classed as cell-based.
Series [5] is described as follows: Selectivity index, ratio of CC50 for human HEK293 cells assessed as reduction in cell viability measured after 48 hrs by resazurin assay to IC50 for Trypanosoma brucei brucei Lister 427 […] assessed as parasite growth inhibition measured after 48 hrs by alamar blue assay. It is filed as toxicity, cell-based. To be noted: read-out: Ratio CC50/IC50.

A short description of series [6]: Selectivity index, ratio of CC50 for mouse NIH/3T3 cells to IC50 for recombinant Trypanosoma cruzi intracellular amastigotes expressing beta-galactosidase infected in mouse NIH/3T3 cells assessed as parasite growth inhibition incubated for 4 days by resorufin-beta-D-galactopiranoside substrate based fluorescence assay. The series is classed as toxicity, cell-based. The note with it: time 4 day, read-out: Ratio CC50/IC50.

Series [7] concerns Trypanosoma cruzi. Kind of series: Antitrypanosomal activity against recombinant Trypanosoma cruzi intracellular amastigotes expressing beta-galactosidase infected in mouse NIH/3T3 cells assessed as parasite growth inhibition incubated for 4 days by resorufin-beta-D-galactopiranoside substrate based fluorescence assay. The note with it: NIH3T3, 96 h. It is filed as functional, organism-based.

Series [8] in a line: Selectivity index, ratio of CC50 for rat H9c2 cells assessed as reduction in cell viability to IC50 for Trypanosoma cruzi infected in rat H9c2 infected with trypomastigotes from parasite-infected monkey LLC-MK2 cells measured after 72 hrs by DRAQ5 DNA dye based microscopic imaging analysis. The series is classed as toxicity. The note with it: read-out: Ratio CC50/IC50.
In series [9] the test system is Trypanosoma cruzi. The experiment in a line: Antitrypanosomal activity against Trypanosoma cruzi infected in rat H9c2 infected with trypomastigotes from parasite-infected monkey LLC-MK2 cells measured after 72 hrs by DRAQ5 DNA dye based microscopic imaging analysis. The series is classed as functional, organism-based. The note with it: H9c2, 72 h.
The subject of series [10] is Trypanosoma brucei brucei. The experiment in a line: Antitrypanosomal activity against Trypanosoma brucei brucei Lister 427 assessed as parasite growth inhibition measured after 48 hrs by alamar blue assay. To be noted: Lister 427, 48 h.
The test system of the next series is HEK293. Kind of series: Cytotoxicity against human HEK293 cells assessed as reduction in cell viability measured after 48 hrs by resazurin assay relative to control. It is filed as cell-based. The note with it: hek293, 48 h. The essentials: as §1

A word on the CC50: it is the concentration at which the toxic effect on the cells reaches its halfway point. Broadly, the logP is the decadic logarithm of the partition coefficient of the neutral form, usually between octanol and water. The term IC50 denotes the point on the concentration scale where inhibition reaches its midpoint. Regarding `CCCn1c(NC(=O)Cc2ccc(Cl)cc2)nc2ccccc21`, the 50% cytotoxic concentration (CC50) at 48 h in series [1] was more than 50 µM; in [2], more than 83 µM. In series [3], this compound registered a lipophilicity (logP) of 4.7. In series [4], the CC50 is more than 50 µM. The selectivity ratio at 48 h in series [5] was found to be 50. Also, the selectivity ratio at 96 h in series [6] was determined as 79. Moreover, the IC50 in the series on Trypanosoma cruzi [7] is 0.63 µM. Besides, in series [8], the selectivity ratio at 72 h was determined as 40.

`CCCn1c(NC(=O)Cc2ccc(Cl)cc2)nc2cc(Cl)ccc21`: the values for the IC50 (in the series on Trypanosoma cruzi [9]; in series [10]) were 0.5 µM and 4.4 µM, respectively. Besides, the cytotoxic concentration (CC50) at 48 h in [1] was more than 50 µM. The compound also yielded a logP in series [3] of 5.3. Moreover, the half-maximal cytotoxic concentration (CC50) in series [4] is 7.94 µM. For the same compound, in the series with HEK293, the Activity was 84 µM.

In the case of `CCCn1c(NC(=O)Cc2cccc3ccccc23)nc2ccccc21`, the half-maximal inhibitory concentration (IC50) was 1 µM in the series with Trypanosoma cruzi [9] and 2.6 µM in [10]. Moreover, the figures for the 50% cytotoxic concentration (CC50) at 48 h in [1] and in series [2] were 20 µM and 10 µM, respectively. The same compound showed a logP in series [3] of 5.1. Also, the CC50 in series [4] is more than 50 µM.

Take `CCCn1c(NC(=O)Cc2ccc(Cl)cc2)nc2ccc(F)cc21`: the IC50 in the series on Trypanosoma cruzi [9] is 1.3 µM; in [10], 0.9 µM. In addition, the CC50 at 48 h in series [1] is more than 50 µM; in series [2], 14 µM. In addition, the logP in series [3] stood at 4.9. In addition, the CC50 in [4] is 25 µM.

Regarding `CCn1c(NC(=O)Cc2ccc(Cl)cc2)nc2ccccc21`, the IC50 in the series on Trypanosoma cruzi [9] was 2.5 µM; in series [10], 3.1 µM. In addition, the half-maximal cytotoxic concentration (CC50) at 48 h in [1] is more than 50 µM; in series [2] it was more than 83 µM. Besides, in series [3], the logP was found to be 4.2. In addition, the CC50 in [4] was found to be 40 µM.

For the compound `C=CCc1c(NC(=O)Cc2ccc(Cl)cc2)ncc2ccccc12`, the half-maximal inhibitory concentration (IC50) in the series on Trypanosoma cruzi [9] is 20 µM; in series [10] it was more than 83 µM. The CC50 at 48 h in [1] is more than 50 µM; in series [2], more than 83 µM. This compound also returned a logP in [3] of 5.1. Further, the half-maximal cytotoxic concentration (CC50) in series [4] is more than 50 µM.

For `CCCn1c(NC(=O)Cc2ccccc2OC)nc2ccccc21`, the values for the IC50 (with Trypanosoma cruzi [9]; in [10]) were 6.3 µM and more than 83 µM, respectively. Also, the 50% cytotoxic concentration (CC50) at 48 h is more than 50 µM in series [1] and more than 83 µM in series [2]. In series [3], this compound registered a log partition coefficient (logP) of 4. In [4], the cytotoxic concentration (CC50) came to 13 µM.

In the case of `CCCn1c(NC(=O)Cc2ccccc2Cl)nc2ccccc21`, the IC50 came to 2 µM with Trypanosoma cruzi [9] and 2.3 µM in [10]. Moreover, the 50% cytotoxic concentration (CC50) at 48 h was 25 µM in series [1] and 14 µM in series [2]. This compound returned a lipophilicity (logP) in [3] of 4.7. Also, in series [4], the half-maximal cytotoxic concentration (CC50) was determined as 25 µM.

As to `CCCn1c(NC(=O)Cc2ccc(Cl)cc2)nc2ccc(Br)cc21`, the concentration for half-maximal inhibition (IC50) turned out to be 0.4 µM in the series with Trypanosoma cruzi [9] and 1.5 µM in series [10]. Further, the CC50 at 48 h in [1] is more than 50 µM; in series [2] it was more than 83 µM. Moreover, in series [3], the logP was found to be 5.5. In addition, the 50% cytotoxic concentration (CC50) in [4] was determined as 13 µM.

Take `CCCn1c(NC(=O)Cc2cccc(OC)c2)nc2ccccc21`: the results for the IC50 (in the series with Trypanosoma cruzi [9]; in series [10]) were 4 µM and 4.3 µM, respectively. Further, the CC50 at 48 h in series [1] is more than 50 µM; in series [2] it was more than 83 µM. The same compound registered a lipophilicity (logP) in series [3] of 4. Further, the CC50 in series [4] is more than 50 µM.

As for `CCCn1c(NC(=O)Cc2ccc3ccccc3c2)nc2ccccc21`, the IC50 in the series with Trypanosoma cruzi [9] was determined as 1.3 µM; in series [10] it was 5.5 µM. The 50% cytotoxic concentration (CC50) at 48 h in series [1] is 25 µM; in series [2] it was more than 83 µM. The logP in series [3] stood at 5.1. For the same compound, in series [4], the CC50 was more than 50 µM.

As to `CCCn1c(NC(=O)CCc2ccccc2)nc2ccccc21`, the 50% inhibitory concentration (IC50) in the series on Trypanosoma cruzi [9] was 5 µM; in series [10], 3.5 µM. Also, the values for the CC50 at 48 h in series [1] and in [2] were more than 50 µM and 14 µM, respectively. In addition, the lipophilicity (logP) in [3] came out at 4.6. In series [4], the CC50 is more than 50 µM.

Regarding `CCCn1c(C(=O)NCc2ccc(Cl)cc2)nc2ccccc21`, the IC50 was 10 µM with Trypanosoma cruzi [9] and more than 83 µM in [10]. For the same compound, the CC50 at 48 h in [1] was more than 50 µM; in series [2], more than 83 µM. Moreover, the lipophilicity (logP) in series [3] was determined as 4.1. Also, the CC50 in series [4] came to 16 µM.

With `CCCn1c(NC(=O)Cc2cccc(Br)c2)nc2ccccc21`, the figures for the IC50 (in the series with Trypanosoma cruzi [9]; in series [10]) were 1 µM and 2.9 µM, respectively. For the same compound, the 50% cytotoxic concentration (CC50) at 48 h in series [1] was more than 50 µM; in [2], more than 83 µM. The lipophilicity (logP) in series [3] was 4.9. Moreover, the half-maximal cytotoxic concentration (CC50) in [4] is more than 50 µM.

`CCCn1c(NC(=O)Cc2ccc(Cl)cc2)nc2c(Br)cccc21`: the half-inhibitory concentration (IC50) in the series with Trypanosoma cruzi [9] worked out at 10 µM; in series [10], 19 µM. Also, the 50% cytotoxic concentration (CC50) at 48 h in series [1] was more than 50 µM. The compound also had a lipophilicity (logP) in series [3] of 5.5. The half-maximal cytotoxic concentration (CC50) in series [4] is more than 50 µM. Also, in the series with HEK293, the Activity came to 54 µM.

On to `CCCn1c(NC(=O)Cc2ccc(Cl)cc2)nc2c(OC)cccc21`, for which the figures for the IC50 (in the series with Trypanosoma cruzi [9]; in series [10]) were 3.2 µM and more than 83 µM, respectively. The CC50 at 48 h in [1] was more than 50 µM; in [2], more than 83 µM. The logP in series [3] came out at 4.6. Moreover, the 50% cytotoxic concentration (CC50) in series [4] was more than 50 µM.

The values above are taken from ChEMBL document CHEMBL4699414, “Hit-to-lead optimization of novel benzimidazole phenylacetamides as broad spectrum trypanosomacides” (RSC Med Chem, 2020).
